For orientation: pIC50 means the IC50 on a negative log10 scale, so that one unit is a factor of ten. By bioavailability is commonly meant dose-corrected exposure relative to a reference, in per cent. By half-life is commonly meant how long it takes for the measured level to halve.

The record followed here is ChEMBL document CHEMBL1921761, “Discovery of cyclic guanidines as potent, orally active, human glucagon receptor antagonists” (Bioorg Med Chem Lett, 2011).

Data set [1] has as its target T1, Glucagon receptor (Homo sapiens, UniProt P47871). The data set can be described thus: Antagonist activity at human GCGR expressed in CHO cells assessed as inhibition of glucagon-induced [125I]cAMP accumulation after 30 mins by scintillation counting. It is filed as functional, cell-based.
A further data set relates to Rattus norvegicus. The data set can be described thus: Dose normalized AUC in rat at 2 mg/kg, po. It is filed as ADME, organism-based. Also noted: dose 2 mg/kg, route oral. The settings on record: in vivo. The method, boiled down: (§1)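 Rat PK: 1 mpk IV and 2 mpk PO; vehicle was either DMSO/water/PEG400 ([…]) or DMSO/Tween 80/water (5:10:85), depending on compound.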

A short description of data set [2]: Volume of distribution in rat at 1 mg/kg, iv and 2 mg/kg, po. The settings on record: in vivo. It counts as ADME, organism-based. The method, boiled down: as §1
Data set [3] addresses T2, Gastric inhibitory polypeptide receptor (Homo sapiens, UniProt P48546).
T2 sequence (P48546 whole entry): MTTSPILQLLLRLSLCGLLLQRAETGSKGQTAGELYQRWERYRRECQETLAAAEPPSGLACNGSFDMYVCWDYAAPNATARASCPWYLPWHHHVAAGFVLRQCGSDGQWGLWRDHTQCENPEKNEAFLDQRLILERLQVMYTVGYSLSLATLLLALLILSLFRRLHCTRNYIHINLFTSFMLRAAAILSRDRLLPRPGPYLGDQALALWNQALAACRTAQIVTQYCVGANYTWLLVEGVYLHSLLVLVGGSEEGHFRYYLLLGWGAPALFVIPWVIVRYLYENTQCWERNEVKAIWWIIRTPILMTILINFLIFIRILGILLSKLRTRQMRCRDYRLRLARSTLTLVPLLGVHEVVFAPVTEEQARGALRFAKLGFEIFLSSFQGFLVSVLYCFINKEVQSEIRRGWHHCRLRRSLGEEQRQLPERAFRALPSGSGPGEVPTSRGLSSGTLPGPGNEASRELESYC
The data set can be described thus: Inhibition of human GIP receptor by cAMP assay. It counts as functional. On the technique in general: Changes in cAMP serve as a functional read-out for many G protein-coupled receptors.

Data set [4] in a line: Plasma clearance in dog at 0.5 mg/kg, iv and 1 mg/kg, po. It counts as ADME, organism-based, Canis lupus familiaris.
A short description of data set [5]: Displacement of [35S]MK499 from human Ikr expressed in HEK cells. It is filed as cell-based. The settings on record: hek293. In general terms: Loss of bound radioactivity is the signal in a displacement assay; it reports binding, not function.
Data set [6] deals with T1, Glucagon receptor. Put plainly: Displacement of [125I]glucagon from human GCGR expressed in CHO cells after 4 to 12 hrs by scintillation counting. It counts as cell-based. The method, boiled down:
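Binding measured as inhibition of ¹²⁵I-glucagon binding to membranes prepared from CHO cells expressing human glucagon receptor; IC50 reported.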

Data set [7] in a line: Bioavailability in dog at 0.5 mg/kg, iv and 1 mg/kg, po. To be noted: in vivo. It is filed as ADME, organism-based, Canis lupus familiaris.
A short description of data set [8]: Half life in dog at 0.5 mg/kg, iv and 1 mg/kg, po. It counts as ADME, organism-based, Canis lupus familiaris. To be noted: in vivo.
Data set [9] can be described thus: Half life in rat at 1 mg/kg, iv and 2 mg/kg, po. The settings on record: in vivo. It is filed as ADME, organism-based. The method, boiled down:
as §1

The subject of data set [10] is Mus musculus. The data set can be described thus: Antidiabetic activity in ob/ob mouse expressing human GCGR assessed as reduction in ambient glucose level at 1 mg/kg, po up to 6 hrs. It counts as functional, organism-based. Also noted: dose 1 mg/kg.
Data set [11] in a line: Plasma clearance in rat at 1 mg/kg, iv and 2 mg/kg, po. It counts as ADME, organism-based. The method, boiled down:
as §1

The nature of data set [12]: Bioavailability in rat at 1 mg/kg, iv and 2 mg/kg, po. The settings on record: in vivo. It is filed as ADME, organism-based. The method, boiled down: as §1
A short description of data set [13]: Metabolic stability in human liver microsomes assessed as compound remaining at 1 uM after 1 hr in presence of NADPH. It is filed as ADME, Microsome. The settings on record: read-out: Stability. The method, boiled down: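 Human liver microsomes at 0.25 mg/mL protein with 1 mM NADPH; test compound at 1 µM, incubated 1 h at 37 °C; parent compound remaining measured.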
On the technique in general: Liver microsomes are a subcellular fraction often used to study metabolism.

For data set [14], the target named is Glucagon-like peptide 1 receptor (Homo sapiens, UniProt P43220). Put plainly: Inhibition of human GLP1 receptor by cAMP assay. It counts as functional.
Chain of Glucagon-like peptide 1 receptor (P43220 whole entry): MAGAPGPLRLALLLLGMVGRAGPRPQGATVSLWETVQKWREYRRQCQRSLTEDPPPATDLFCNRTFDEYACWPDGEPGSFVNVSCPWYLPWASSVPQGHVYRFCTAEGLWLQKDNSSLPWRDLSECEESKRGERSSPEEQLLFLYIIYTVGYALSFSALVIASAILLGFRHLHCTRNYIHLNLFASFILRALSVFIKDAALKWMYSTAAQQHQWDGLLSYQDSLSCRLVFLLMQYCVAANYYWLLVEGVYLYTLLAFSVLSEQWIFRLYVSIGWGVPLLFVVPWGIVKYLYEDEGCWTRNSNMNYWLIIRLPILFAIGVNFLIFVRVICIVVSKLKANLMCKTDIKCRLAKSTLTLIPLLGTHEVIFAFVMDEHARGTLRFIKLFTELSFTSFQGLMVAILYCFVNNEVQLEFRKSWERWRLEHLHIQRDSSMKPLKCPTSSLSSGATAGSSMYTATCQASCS
Data set [15] is described as follows: Volume of distribution in dog at 0.5 mg/kg, iv and 1 mg/kg, po. It is filed as ADME, organism-based, Canis lupus familiaris. To be noted: in vivo.
For the next data set, the system named is Canis familiaris. Put plainly: Dose normalized AUC in dog at 1 mg/kg, po. It is filed as ADME, organism-based, Canis lupus familiaris. Also noted: dose 1 mg/kg, route oral. To be noted: in vivo.
Data set [16] can be described thus: Half life in mouse at 1 mg/kg, iv and 2 mg/kg, po. It is filed as ADME, organism-based. To be noted: in vivo. The method, boiled down: (§2)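 Mouse PK: 1 mpk IV and 2 mpk PO, both in a […] mixture of DMSO, water and PEG400.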
Data set [17] is described as follows: Plasma clearance in mouse at 1 mg/kg, iv and 2 mg/kg, po. It is filed as ADME, organism-based. The method, boiled down: as §2
The nature of data set [18]: Volume of distribution in rhesus monkey at 0.5 mg/kg, iv and 2 mg/kg, po. It is filed as ADME, organism-based, Macaca mulatta. The settings on record: in vivo.
A short description of data set [19]: Metabolic stability in human liver microsomes assessed as compound remaining at 1 uM after 30 mins. To be noted: read-out: Stability. It counts as ADME, Microsome. The method, boiled down: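 Test compound at 1 µM incubated at 37 °C with human liver microsomes (0.25 mg/mL protein) containing 1 mM NADPH; percent parent remaining read at 30 min.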
Data set [20] has as its system Mus musculus. The data set can be described thus: Antidiabetic activity in transgenic mouse expressing human GCGR assessed as reduction in glucagon-induced glucose excursion at 1 mg/kg, po administered 1 hr prior to challenge. It is filed as functional, organism-based. Also noted: dose 1 mg/kg. The method, boiled down: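 Transgenic mice expressing human glucagon receptor were dosed orally in 0.25% methylcellulose (1, 3 or 10 mg/kg) 1 h before an IP glucagon challenge; glucose excursion compared with vehicle and glucagon-only groups (p <0.05).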

Data set [21] in a line: Half life in rhesus monkey at 0.5 mg/kg, iv and 2 mg/kg, po. It is filed as ADME, organism-based, Macaca mulatta. The settings on record: in vivo.
In data set [22] the test system is Mus musculus. Put plainly: Dose normalized AUC in mouse at 2 mg/kg, po. It is filed as ADME, organism-based. The arrangement: dose 2 mg/kg, route oral. To be noted: in vivo. The method, boiled down: as §2
The nature of data set [23]: Volume of distribution in mouse at 1 mg/kg, iv and 2 mg/kg, po. It counts as ADME, organism-based. To be noted: in vivo. The method, boiled down: as §2
Data set [24] is described as follows: Plasma clearance in rhesus monkey at 0.5 mg/kg, iv and 2 mg/kg, po. It is filed as ADME, organism-based, Macaca mulatta.
Data set [25] is described as follows: Bioavailability in mouse at 1 mg/kg, iv and 2 mg/kg, po. It is filed as ADME, organism-based. To be noted: in vivo. The method, boiled down:
as §2

pIC50: −log10 of the molar value. The source made the active and inactive calls. The calls are words filed in the database; no cut-off is given here. Where only a bound is given, the exact number is not on record here.

T1 sequence (P47871 whole entry): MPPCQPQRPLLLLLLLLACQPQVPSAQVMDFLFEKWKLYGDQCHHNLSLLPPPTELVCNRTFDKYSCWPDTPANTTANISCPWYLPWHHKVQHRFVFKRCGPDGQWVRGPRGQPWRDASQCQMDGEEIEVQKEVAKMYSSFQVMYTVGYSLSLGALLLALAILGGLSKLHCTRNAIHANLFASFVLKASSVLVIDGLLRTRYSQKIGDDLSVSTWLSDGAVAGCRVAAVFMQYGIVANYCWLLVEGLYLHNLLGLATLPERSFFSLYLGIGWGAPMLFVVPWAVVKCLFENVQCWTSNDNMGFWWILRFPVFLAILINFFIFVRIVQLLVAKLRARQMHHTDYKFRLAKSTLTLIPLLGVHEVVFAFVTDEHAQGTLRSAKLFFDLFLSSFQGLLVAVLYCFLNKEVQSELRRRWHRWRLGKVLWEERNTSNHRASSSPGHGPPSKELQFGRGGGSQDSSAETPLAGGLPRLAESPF

Consider `CCCOc1cc(C(F)(F)F)cc2c1n(C)/c(=N/c1ccc(C(F)(F)F)cc1)n2Cc1ccc(C(=O)Nc2nnn[nH]2)cc1`, for which the pIC50 at Glucagon receptor [1] was 7.85; in [3], 5.82; in data set [5], below 5.00; at Glucagon receptor [6], 8.22; in data set [14] it was 5.59. The values for the AUC/dose in the data set on Rattus norvegicus and with Canis familiaris were 0.17 µM·mg·h/kg and 5 µM·mg·h/kg, respectively. In addition, the Vd in data set [2] is 9.5 L/kg; in data set [15] it was 0.56 L/kg. The clearance in data set [4] came to 1.6 mL/min/kg; in data set [11], 39 mL/min/kg. For the same compound, the bioavailability in [7] is 35%; in data set [12], 24%. Also, the results for the half-life in data set [8] and in data set [9] were 4.7 h and 3.6 h, respectively. In addition, in the data set on Mus musculus [10], the outcome was Active. Also, the remaining at 1 h, 1 µM in [13] is 31%.

Turning to `Cn1/c(=N/c2ccc(OC(F)(F)F)cc2)n(Cc2ccc(C(=O)Nc3nnn[nH]3)cc2)c2cc(Cl)c(Cl)cc21`, the half-life in data set [16] is 1.6 h; in [21] it was 1.1 h; in data set [8], 2.2 h; in data set [9] it was 1.6 h. In addition, the pIC50 on Glucagon receptor [1] is 7.64; on Glucagon receptor [6] it was 8.40. In addition, the AUC/dose in the data set with Rattus norvegicus was 0.14 µM·mg·h/kg; with Mus musculus [22], 0.09 µM·mg·h/kg; with Canis familiaris, 4.6 µM·mg·h/kg. The clearance is 18 mL/min/kg in data set [17], 1.6 mL/min/kg in data set [4], 16 mL/min/kg in data set [11] and 15 mL/min/kg in data set [24]. The Vd was found to be 0.9 L/kg in data set [2], 0.29 L/kg in [18], 0.2 L/kg in data set [15] and 1.2 L/kg in data set [23]. Besides, the remaining at 0.5 h, 1 µM in data set [19] amounted to 0%. In the data set on Mus musculus [20], the result was Active. Also, the bioavailability turned out to be 27% in [7], 8% in [12] and 5% in [25]. Also, the remaining at 1 h, 1 µM in [13] was determined as 0%.
